Source: publication PMC5879004 (Heart rhythm, 2017)
Entries after “also recorded” stand apart in the source; their conditions may differ.

How the values were obtained:
[1] = target: purified RyR2 (Ovis aries, UniProt A0ACI6RLQ3); assay: Single-channel recordings of purified RyR2 in planar lipid bilayers; type: biochemical, sheep
[2] = tested on: RyR2 macromolecular complex (sheep cardiac SR); assay: 3H-Ryanodine binding to cardiac SR vesicles
Summary of the method: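 Sheep cardiac SR vesicles (0.5mg/ml) incubated to equilibrium for 3hrs at 37°C in 20mM HEPES pH 7.4, 250mM KCl, 50µM CaCl2, 2nM 3H-ryanodine plus 13nM unlabeled ryanodine, ± test compound. Non-specific binding (200nM ryanodine, 4mM EGTA) subtracted. Quenched by rapid filtration. Ca2+-dependence run across free Ca2+ levels set with EGTA. Data as mean ± SEM.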

[3] = tested on: WT myocytes; assay: Ca2+ spark frequency; type: cell-based, mouse; settings: 500nM
Summary of the method: (§1)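 Isolated mouse ventricular myocytes were loaded with Fluo-4-AM (2µM) and stimulated with 100nM isoproterenol to raise spontaneous sparks. Cells were exposed to vehicle or test compound for 2hrs, then sparks were imaged by confocal microscopy and spark frequency computed. For R176Q cells, a 0.5nM–5µM dose series was fitted sigmoidally for IC50 (n=6–10 cells per group, 3 mice).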

[4] = tested on: R176Q mice; assay: Inducible VT by extrastimuli pacing after epinephrine and caffeine; type: in vivo, mouse; settings: 2.5µg/kg i.p. 15 minutes prior to pacing, vehicle 8 of 11
Summary of the method: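 Adult (2–3-month) R176Q mice under 1.5% isoflurane in 95% O2 had surface ECG and intracardiac electrograms recorded. Epinephrine (2mg/kg) and caffeine (120mg/kg) were given i.p., then extrastimulus pacing tested VT inducibility, with or without i.p. test compound. Incidence was scored as mice with VT per group.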

[5] = tested on: R176Q mice; assay: ECG parameters after injection; type: in vivo, mouse
Summary of the method: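 RyR2-R176Q/+ mice aged 2–3 months were anesthetised with 1.5% isoflurane in 95% O2. Six-lead surface ECG and intracardiac electrograms were recorded simultaneously, at baseline and with or without intraperitoneal test compound.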

[6] = tested on: ventricular myocytes of WT mice; assay: Ca2+ transient amplitude induced by 1-Hz field stimulation, WT myocytes; type: cell-based, mouse; settings: 500nM, vehicle 2.6 ± 0.2
[7] = tested on: R176Q myocytes; assay: Ca2+ transient amplitude induced by 1-Hz field stimulation, R176Q myocytes; type: cell-based, mouse; settings: 500nM, vehicle 2.4 ± 0.1
[8] = tested on: ventricular myocytes from R176Q mice; assay: Ca2+ spark frequency; type: cell-based, mouse
Summary of the method: as §1

[9] = IC50, single-channel, purified RyR2 without CaM, 25µM cis-Ca2+
[10] = −Log([IC50], M), single-channel, purified RyR2 without CaM, 25µM cis-Ca2+

Structure (SMILES)	IC50 [1, 9] [nM]	channel activity at concentrations above 100nM ([1]; purified RyR2 without CaM)	IC50 [1, 10] [nM]	inhibition of channel activity ([1]; purified RyR2, all concentrations tested (10nM-100µM))	effect on equilibrium 3H-ryanodine binding ([2]; equilibrium binding, sheep cardiac SR)	effect on CaSF [3]	incidence of inducible VT [4]	IC50 ([1]; IC50, single-channel, purified RyR2 + 100nM CaM) [nM]	IC50 ([1]; IC50, single-channel, purified RyR2 + 1μM CaM) [nM]	reduction in potency (IC50 higher) vs CaM-free purified RyR2 ([1]; cardiac SR or purified RyR2 supplemented with 100nM or 1µM CaM) [fold]	IC50 ([1]; −Log([IC50], M), single-channel, purified RyR2 + 100nM CaM) [nM]	IC50 ([1]; −Log([IC50], M), single-channel, purified RyR2 + 1μM CaM) [nM]	effect on ECG parameters (RR, HR, PR, QRS, QTc) [5]	Ca2+ transient amplitude [6] [F/Fo]	Ca2+ transient amplitude [7] [F/Fo]	concentration required for inhibition of equilibrium 3H-ryanodine binding ([2]; equilibrium binding over 3 hours) [µM]	shift of the Ca2+-dependence of 3H-ryanodine binding ([2]; therapeutic concentrations)	reduction of CaSF compared to vehicle ([8]; 500nM)	IC50 ([8]; CaSF inhibition, 2hrs exposure) [nM]
CCCCNc1ccc(C(=O)O)c(OC)c1 [Compound 2, 4-(butylamino)-2-methoxybenzoic acid]	9.45	completely inhibited	9.55																
CCN(CC)CCO [Compound 3, 2-(diethylamino)-ethanol, reference compound]				did not inhibit	no effect														
CCCCNc1ccc(C(=O)OCCN(CC)CC)c(OC)c1 [EL20, 2-(diethylamino)ethyl 4-(butylamino)-2-methoxybenzoate]	8.21	completely inhibited	8.13			did not significantly alter	1 of 7 and significantly reduced	1860	3560	200 to 1000	1860	3550	did not alter any ECG parameters; also recorded: not affected	2.7 ± 0.2	2.8 ± 0.3	> 10	did not shift	~ 70%	35.4
